In PMC10733988 (ACS Omega, 2023):

Tests used:
Recombinant human MAO-B [1] = target: T1, Recombinant human MAO-B (Homo sapiens, UniProt P27338); assay: MAO-B inhibition enzyme assay; assay type: biochemical; conditions: for remaining activity at 10 µM: read-out: residual activities at 10 μM (%) MAO-B; for SI (selectivity index): IC50 for MAO-A / IC50 for MAO-B
T1 sequence (P27338 1-520): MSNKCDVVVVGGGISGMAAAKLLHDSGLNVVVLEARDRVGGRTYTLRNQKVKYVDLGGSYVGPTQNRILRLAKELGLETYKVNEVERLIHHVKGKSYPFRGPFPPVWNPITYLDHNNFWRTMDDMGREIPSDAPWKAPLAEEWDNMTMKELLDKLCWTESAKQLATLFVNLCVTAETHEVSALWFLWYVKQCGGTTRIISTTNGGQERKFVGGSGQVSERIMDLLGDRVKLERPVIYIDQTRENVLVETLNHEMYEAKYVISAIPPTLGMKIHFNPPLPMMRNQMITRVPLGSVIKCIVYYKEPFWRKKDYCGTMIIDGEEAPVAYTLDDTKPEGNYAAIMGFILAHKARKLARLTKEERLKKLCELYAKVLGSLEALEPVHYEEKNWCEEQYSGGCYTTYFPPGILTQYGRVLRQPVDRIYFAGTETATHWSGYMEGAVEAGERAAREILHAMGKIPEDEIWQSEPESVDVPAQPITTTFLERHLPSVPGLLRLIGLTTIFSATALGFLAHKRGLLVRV

Recombinant human MAO-A = target: T2, Recombinant human MAO-A (Homo sapiens, UniProt P21397); assay: MAO-A inhibition enzyme assay; assay type: biochemical; conditions: for remaining activity at 10 µM: read-out: residual activities at 10 μM (%) MAO-A
T2 sequence (P21397 1-527): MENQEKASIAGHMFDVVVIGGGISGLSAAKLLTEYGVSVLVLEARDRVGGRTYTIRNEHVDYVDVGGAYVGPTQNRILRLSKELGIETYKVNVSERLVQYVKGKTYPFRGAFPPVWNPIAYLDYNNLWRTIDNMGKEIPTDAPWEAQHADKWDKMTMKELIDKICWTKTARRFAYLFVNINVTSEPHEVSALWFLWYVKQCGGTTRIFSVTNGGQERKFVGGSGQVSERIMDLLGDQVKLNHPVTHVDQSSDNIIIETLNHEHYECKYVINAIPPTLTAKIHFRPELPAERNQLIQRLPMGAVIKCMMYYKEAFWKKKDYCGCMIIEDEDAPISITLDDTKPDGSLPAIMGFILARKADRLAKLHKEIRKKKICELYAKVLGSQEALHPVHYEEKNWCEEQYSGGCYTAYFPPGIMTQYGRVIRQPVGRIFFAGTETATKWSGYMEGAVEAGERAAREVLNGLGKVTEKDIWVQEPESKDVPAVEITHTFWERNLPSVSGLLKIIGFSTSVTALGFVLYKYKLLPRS

Recombinant human MAO-B [2] = target: T1, Recombinant human MAO-B; assay: Reversibility of MAO-B inhibition by dialysis; assay type: biochemical; conditions: dialysis method
BBB permeability assay = assay type: in vitro ADME; conditions: for Papp / prediction (BBB permeation): PAMPA; for prediction (BBB permeation): class from Pe
Method in brief: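 Passive BBB permeation is estimated with a non-cell PAMPA: a filter membrane (0.45 µm pore, 125 µm thick) soaked in n-dodecane sits between donor and acceptor wells. Test compound stocks (10 mM in DMSO, kept at 0 °C) are diluted in buffer to final 1, 0.1 and 0.01 mM, with DMSO below 1% (v/v). Pe is calculated from donor and receptor absorbance, filter area (0.45 cm²), compartment volumes and time.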

Recombinant human MAO-B [3] = target: T1, Recombinant human MAO-B; assay: MAO-B enzyme kinetics; assay type: biochemical; conditions: for type of MAO-B inhibition: Lineweaver-Burk plot
Method in brief: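 Recombinant human MAO-B in 50 mM sodium phosphate (pH 7.2), 25 °C, 30 min. Benzylamine was the substrate, tested at five concentrations, and product formation was followed continuously as absorbance change at 250 nm. Reactions were started by adding substrate to the enzyme mixture, with three inhibitor conditions per test compound. Inhibition type came from Lineweaver–Burk plots and Ki from secondary plots.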

Row | Compound | IC50 (Recombinant human MAO-B [1]) [nM] | remaining activity at 10 µM (Recombinant human MAO-B [1]) [%] | IC50 (Recombinant human MAO-A) [µM] | remaining activity at 10 µM (Recombinant human MAO-A) [%] | SI (selectivity index) (Recombinant human MAO-B [1]) | reversibility of MAO-B inhibition (Recombinant human MAO-B [2]) | Papp (BBB permeability assay) [×10⁻⁶ cm/s] | prediction (BBB permeation) (BBB permeability assay) | Ki (Recombinant human MAO-B [3]) [nM] | type of MAO-B inhibition (Recombinant human MAO-B [3]) | Pe (cm/s) (BBB permeability assay; PAMPA effective permeability)
1 | O=C(NN=Cc1ccc(Cl)cc1)c1ccccc1 [ACH1] | 360 ± 40 | 10.7 ± 2.52 | > 40 | 96 ± 8.49 | – | – | – | – | – | – | –
2 | O=C(NN=Cc1ccc(Br)cc1)c1ccccc1 [ACH2] | 1650 ± 210 | 30.2 ± 0.95 | > 40 | 131 ± 2.9 | – | – | – | – | – | – | –
3 | O=C(NN=Cc1ccc(F)cc1)c1ccccc1 [ACH3] | 220 ± 20 | 7.08 ± 1.25 | > 40 | 109 ± 7.07 | – | – | – | – | – | – | –
4 | O=C(NN=Cc1ccc(Cl)cc1)c1ccc(Cl)cc1 [ACH4] | 370 ± 6 | 20.2 ± 1.68 | > 40 | 92.1 ± 1.86 | > 108.11 | – | – | – | – | – | –
5 | O=C(NN=Cc1ccc(Br)cc1)c1ccc(Cl)cc1 [ACH5] | 1540 ± 40 | 35.8 ± 1.88 | > 40 | 70.6 ± 4.16 | > 25.97 | – | – | – | – | – | –
6 | O=C(NN=Cc1ccc(F)cc1)c1ccc(Cl)cc1 [ACH6] | 8000 ± 37 | 46.4 ± 1.68 | > 40 | 117 ± 1.86 | > 5.00 | – | – | – | – | – | –
7 | O=C(NN=Cc1ccccc1)c1ccc(Cl)cc1 [ACH7] | 12800 ± 26 | 43.5 ± 4.56 | > 40 | 127 ± 3.48 | > 3.13 | – | – | – | – | – | –
8 | O=C(NN=Cc1ccc(Cl)cc1)c1ccc(Br)cc1 [ACH8] | 200 ± 90 | 18.3 ± 3.45 | 20.2 ± 0.57 | 59.6 ± 3.12 | 101.10 | – | – | – | – | – | –
9 | O=C(NN=Cc1ccc(Br)cc1)c1ccc(Br)cc1 [ACH9] | > 40000 | 98.2 | > 40 | 101 ± 1.86 | – | – | – | – | – | – | –
10 | O=C(NN=Cc1ccc(F)cc1)c1ccc(Br)cc1 [ACH10] | 140 ± 11 | 11.7 ± 1.42 | 23.4 ± 0.56 | 61.8 ± 6.24 | 167.29 | reversible inhibitors of MAO-B | 5.12 | CNS+ (Pe > 4.00 × 10^–6 cm/s: CNS+ (high permeation)) | 97 ± 2.1 | competitive MAO-B inhibitors | –
11 | O=C(NN=Cc1ccccc1)c1ccc(Br)cc1 [ACH11] | 5200 ± 56 | 39 ± 5.61 | > 40 | 102 ± 4.64 | > 7.69 | – | – | – | – | – | –
12 | O=C(NN=Cc1ccc(Cl)cc1)c1ccc(F)cc1 [ACH12] | 5600 ± 100 | 33.8 | 4.85 ± 0.83 | 37.6 ± 2.24 | 0.87 | – | – | – | – | – | –
13 | O=C(NN=Cc1ccc(Br)cc1)c1ccc(F)cc1 [ACH13] | 180 ± 10 | -50.9 | 11.6 ± 0.07 | 38.5 ± 5.44 | 64.44 | – | – | – | – | – | –
14 | O=C(NN=Cc1ccc(F)cc1)c1ccc(F)cc1 [ACH14] | 150 ± 20 | -14.4 | 19.6 ± 1.41 | 63.8 ± 1.76 | 130.47 | reversible inhibitors of MAO-B | 4.98 | CNS+ (Pe > 4.00 × 10^–6 cm/s: CNS+ (high permeation)) | 100 ± 38 | competitive MAO-B inhibitors | –
15 | C#CCN(C)[C@H](C)Cc1ccccc1 [selegiline, reference compound] | – | – | – | – | – | – | – | CNS+ (Pe > 4.00 × 10^–6 cm/s: CNS+ (high permeation)) | – | – | 5.69 ± 0.04
